# Measurements as given in ChEMBL document CHEMBL1158703, “Psychopharmacological profile of the alkaloid psychollatine as a 5HT2A/C serotonin modulator” (2005).
# The source made the active and inactive calls.
# Key:
# Mus musculus [1] = test: Effect on long term memory of CF1 mouse assessed as reduction in step down latency at 100 mg/kg by passive avoidance test; assay type: functional
# In short: (§1)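 Step-down inhibitory avoidance in male CF1 mice dosed i.p. immediately after training, during which a 0.3 mA foot shock for 15 s followed stepping down. Test step-down latency was recorded 24 h later without shock, with a 300 s cutoff. N = 20 per group; values are median (interquartile range).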
# Mus musculus [2] = test: Anxiolytic activity against CF1 mouse assessed as increase in number of head dips at 15 mg/kg after 30 mins by hole-board assay; assay type: functional, organism-based; parameters: dose 15 mg/kg
# In short: (§2)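 Hole-board set 15 cm high and divided into 16 squares, with photocells counting head-dips. Male CF1 mice were dosed i.p. and placed centrally 30 min later under dim light. Over 5 min, head-dips, rearings and squares crossed were counted. Values are mean ± SEM (N = 15), analysed by one-way ANOVA then SNK.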
# Mus musculus [3] = test: Anxiolytic activity against CF1 mouse assessed as increase in number of rearings at 7.5 mg/kg after 30 mins in presence of ritanserin by hole-board assay; assay type: functional, organism-based; parameters: dose 7.5 mg/kg
# In short: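 Male CF1 mice received ritanserin 2 mg/kg i.p. in 10% DMSO 30 min before the test drug at 7.5 mg/kg i.p. The 5 min hole-board session began 30 min later, counting head-dips, crossings and rearings. Values are mean ± SEM (N = 8-14), analysed by ANOVA/SNK.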
# Mus musculus [4] = test: Anxiolytic activity against CF1 mouse assessed as increase in time spent in light compartment at 7.5 mg/kg for 5 mins; assay type: functional, organism-based; parameters: dose 7.5 mg/kg
# In short: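 Light/dark box with a black, room-lit small compartment and a white large compartment lit at 400 lx. Male CF1 mice were acclimated at least 1 h under dim red light and dosed i.p. 30 min before testing. Recorded were latency to first entry and time spent in the light area. Values are mean ± SEM (N = 19-22), analysed by one-way ANOVA then SNK.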
# Mus musculus [5] = test: […] of CF1 mouse assessed as reduction in step down latency at 30 mg/kg by passive avoidance test; assay type: functional
# Mus musculus [6] = test: […] of CF1 mouse assessed as reduction in step down latency at 10 mg/kg by passive avoidance test; assay type: functional
# Mus musculus [7] = test: Effect on long term memory of CF1 mouse assessed as reduction in step down latency at 7.5 mg/kg by passive avoidance test; assay type: functional; in short: as §1
# Mus musculus [8] = test: Anxiolytic activity against CF1 mouse assessed as increase in number of crossings at 15 mg/kg after 30 mins by hole-board assay; assay type: functional, organism-based; parameters: dose 15 mg/kg; in short: as §2
# Mus musculus [9] = test: Anxiolytic activity against CF1 mouse assessed as increase in latency to enter in the dark compartment 7.5 mg/kg in presence of ritanserin for 5 mins; assay type: functional, organism-based; parameters: dose 7.5 mg/kg
# In short: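 Male CF1 mice received ritanserin 2 mg/kg i.p. (in 10% DMSO) 30 min before the test drug at 7.5 mg/kg i.p. The light/dark test followed 30 min later, scoring latency to first entry and time in the light compartment. Values are mean ± SEM (N = 8-10), analysed by one-way ANOVA/SNK.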
# Mus musculus [10] = test: […] of CF1 mouse assessed as reduction in step down latency at 3 mg/kg by passive avoidance test; assay type: functional
# Mus musculus [11] = test: Effect on locomotory activity in CF1 mouse assessed as change in spontaneous activity at 0.75 and 0.85 mg/kg; assay type: functional, organism-based; parameters: dose 0.85 mg/kg
# In short: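 Mice were habituated singly for 10 min in photocell activity cages and then dosed i.p. Diazepam was given in 10% propylene glycol. After 30 min, crossings were recorded for 15 min. n = 10–16, ANOVA then SNK.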
# Mus musculus [12] = test: Anxiolytic activity against CF1 mouse assessed as suppression of oxotremorine-treated tremors at 30 mg/kg; assay type: functional, organism-based; parameters: dose 30 mg/kg
# In short: (§3)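 Male CF1 mice were given the test drug i.p. in saline 30 min before oxotremorine 0.5 mg/kg. Each mouse was then placed alone in an acrylic cage for observation of tremor. Values are median (interquartile range), analysed by Kruskal–Wallis then Mann–Whitney U against saline + oxotremorine.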
# Mus musculus [13] = test: Anxiolytic activity against CF1 mouse assessed as suppression of oxotremorine-treated tremors at 100 mg/kg; assay type: functional, organism-based; parameters: dose 100 mg/kg; in short: as §3
# Mus musculus [14] = test: Anxiolytic activity against CF1 mouse assessed as increase in number of rearings at 15 mg/kg after 30 mins by hole-board assay; assay type: functional, organism-based; parameters: dose 15 mg/kg; in short: as §2
smiles,measurement,setting,value
COC(=O)C1=CO[C@@H](O[C@H]2O[C@H](CO)[C@@H](O)[C@H](O)[C@H]2O)[C@@H]2C([C@@H]3NCCc4c3[nH]c3ccccc43)=CC[C@H]12 [PSYCHOLLATINE],Activity,Mus musculus [1],9.5 s
same,Activity,Mus musculus [2],Active
same,Activity,Mus musculus [3],inactive
same,Activity,Mus musculus [4],Active
same,Activity,Mus musculus [5],12.8 s
same,Activity,Mus musculus [6],11.55 s
same,Activity,Mus musculus [7],13.1 s
same,Activity,Mus musculus [8],Active
same,Activity,Mus musculus [9],inactive
same,Activity,Mus musculus [10],11.8 s
same,Activity,Mus musculus [11],inactive
same,Activity,Mus musculus [12],Active
same,Activity,Mus musculus [13],Active
same,Activity,Mus musculus [14],Active
